Common to all, as to assay type: functional
Design in all cases: scale not given: the % may be the effect or the level left
Conditions in all cases: route intraperitoneal

In assay [1] the test system is Rattus norvegicus. The experiment in a line: Antihyperlipidemic effect in high fat diet-induced rat assessed as decrease in serum triglyceride level at 10 mg/kg, ip relative to control. The method, boiled down: (§1)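 Male JCL:Wistar rats (150 g) on commercial chow 1 week, then high-fat diet (10 g soybean oil per 100 g, casein, α-cornstarch) 6 days, pair-matched for blood triglyceride and body weight. Compound suspended in 5% EtOH/saline, ip once daily for 3 days; controls get vehicle. Sacrificed 4 h after last dose (2–3 PM); serum separated at 1000 g, 4°. Six rats per group; percent of control; Student's t-test.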

In assay [2] the test system is Rattus norvegicus. As to the kind of experiment: Antihyperlipidemic effect in high fat diet-induced rat assessed as decrease in serum total cholesterol level at 10 mg/kg, ip relative to control. In short, it runs like this: as §1
The subject of assay [3] is Rattus norvegicus. The experiment in a line: Antihyperlipidemic effect in high fat diet-induced rat assessed as decrease in serum triglyceride level at 20 mg/kg, ip relative to control. The method, boiled down:
as §1

The subject of assay [4] is Rattus norvegicus. As to the kind of experiment: Antihyperlipidemic effect in high fat diet-induced rat assessed as decrease in serum total cholesterol level at 20 mg/kg, ip relative to control. In short, it runs like this:
as §1

SMILES strings stand for the structures.

Take `COc1ccc([C@@H]2CC(=O)c3c(O[C@@H]4O[C@H](CO)[C@@H](O)[C@H](O)[C@H]4O)cc(O)cc3O2)cc1O`: the Activity turned out to be 100% with Rattus norvegicus [1], 88% in the assay on Rattus norvegicus [2], 90% in the assay on Rattus norvegicus [3] and 101% in the assay with Rattus norvegicus [4].
For `Oc1cc(O)c2c(c1)O[C@H](c1ccc(O)c(O)c1)[C@@H](O)C2` [CIANIDANOL], the Activity came to 75% with Rattus norvegicus [1], 95% in the assay on Rattus norvegicus [2], 73% in the assay with Rattus norvegicus [3] and 99% in the assay on Rattus norvegicus [4].
The matching figures for `O=C1C[C@@H](c2ccc(O)cc2)Oc2cc(O[C@@H]3O[C@H](CO)[C@@H](O)[C@H](O)[C@H]3O)cc(O)c21` [PRUNIN]: 90%, 102%, 107% and 91%.

These data come from ChEMBL document CHEMBL1158940, “Antihyperlipidemic effect of flavonoids from Prunus davidiana” (1991).
